# UBC13 polyUb – UBC13 polyubiquitin chain formation inhibitors, primary screen, biochemical, TR-FRET, uHTS; actives 0.47% (n = 330,000); inhibition, % at 20 µM; in the data active = inhibition above about 45%, passing the limit was not always enough
# Target sequence (P61088 whole entry, looked up): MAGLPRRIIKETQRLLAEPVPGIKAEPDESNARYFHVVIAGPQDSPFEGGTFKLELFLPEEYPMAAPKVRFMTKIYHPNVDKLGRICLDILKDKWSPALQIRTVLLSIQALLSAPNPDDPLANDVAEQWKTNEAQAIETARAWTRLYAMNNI
# Apaf-1 inh – inhibitors of human Apaf-1 apoptosome, primary screen, biochemical, DEVD-Rh110 fluorescence, uHTS; Apoptotic protease-activating factor 1 (Homo sapiens), O14727; reconstituted apoptosome caspase-3 activity; inhibition, % at 20 µM; actives 0.71% (n = 330,000); AID 489030, 2010; active = inhibition of at least 40% at 20 µM
#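 Medium: Hepes buffer, pH 7.5 / System: biochemical Apaf-1 apoptosome reconstitution / Measured by: Rh110 fluorescence, excitation 480 nm, emission 540 nm / Times: compound with Apaf-1, dATP, procaspase-3 30 min, then 50 min reaction, room temperature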
# MEKK3 PB1 HTS – modulators of MEKK3-MEK5 PB1 binding, primary screen, biochemical, wildtype MEKK3, multiplex bead flow cytometry, Alexa488-MEK5; Mitogen-activated protein kinase kinase kinase 3 (Homo sapiens), Q99759; bead-based flow cytometry, Alexa488-MEK5 binding to MEKK3; actives lie on both sides; 0 = blocked by unlabeled MEK5, 100 = vehicle; binding response (% of control), % at 10 µM; actives 1.4% (n = 290,000); AID 1529, 2009;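 active = binding response more than 3 SD above or below the average of its plate-row segment, actives on both sides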;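 also: Alexa488 bead fluorescence after subtracting the streptavidin-only scavenger bead signal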
# MEKK2 mut-MEK5 – MEK5 binding signal on mutant MEKK2 PB1, primary screen, biochemical, multiplex bead flow cytometry, Alexa488-MEK5; Alexa488-MEK5 binding to MEKK2 mutant; percent response, % at 10 µM; actives 0.35% (n = 290,000); AID 1530, 2009; in the data active = percent response above about 24%, passing the limit was not always enough
# MEKK2 WT-MEK5 – modulators of MEK5 binding to wildtype MEKK2, primary screen, biochemical, multiplex bead flow cytometry, Alexa488-MEK5 | Mitogen-activated protein kinase kinase kinase 2 (Homo sapiens), Q9Y2U5 | Alexa488-MEK5 binding to MEKK2 WT; actives lie on both sides | binding response (% of control), % at 10 µM | actives 1.1% (n = 290,000) | AID 1531, 2009; in the data active = binding response below about 67% or above about 130%
# MEKK2wt confirm – modulators of MEK5 binding to wildtype MEKK2, confirmation, biochemical, single concentration, multiplex bead flow cytometry. shares compounds with MEKK3 PB1 HTS. Alexa488-MEK5 binding to MEKK2 WT; actives lie on both sides. binding response (% of control), % at 10 µM. actives 2.4% (n = 5,900). AID 1892, 2009; in the data active = binding response below about 16% or above about 210%; inactive = in between
# MEKK2mut-MEK5 – mutant MEKK2 PB1-MEK5 binding signal retest – biochemical, single concentration, multiplex bead flow cytometry, confirmation; shares compounds with MEKK3 PB1 HTS; Alexa488-MEK5 binding to MEKK2 mutant; percent response, % at 10 µM; actives 2% (n = 5,900); in the data active = percent response mostly above about 71%, no sharp cut-off; inactive = mostly below about 38%;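 also: higher means compound restores mutant binding toward wildtype level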
# MEKK3-MEK5 inh – MEKK3 wild-type PB1 binding to MEK5, inhibitors, confirmation, biochemical, bead multiplex flow cytometry, single concentration, wildtype; shares compounds with MEKK3 PB1 HTS; Alexa488-MEK5 binding to MEKK3; hits give low values; binding response (% of control), % at 10 µM; actives 1.8% (n = 5,900); AID 1894, 2009;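 active = binding response below 72% of control, or above a set upper limit, though filed actives all read lower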;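 also: lower values mean stronger disruption of MEK5 binding to MEKK3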
# Hits are given with their value; . = inactive; / = no result shown; [ ] = dose if it differs, or a comment. Most compounds without a hit are left out; they make up all but 2.9% or so of the library.
SMILES,UBC13 polyUb,Apaf-1 inh,MEKK3 PB1 HTS,MEKK2 mut-MEK5,MEKK2 WT-MEK5,MEKK2wt confirm,MEKK2mut-MEK5,MEKK3-MEK5 inh
Cc1c(Cl)ccc2c(C(=O)NC(C)c3ccncc3)cc(-c3ccncc3)nc12 (stereo not given),.,.,.,.,.,/,/,/
CCN(C(=O)CSc1nnc2ccccn12)c1c(N)n(Cc2ccccc2)c(=O)[nH]c1=O,.,.,.,.,.,/,/,/
CC1(C)CC(=O)C2=C(C1)N(Cc1ccco1)C(=O)C2(NC(=O)c1cccnc1)C(F)(F)F (stereo not given),.,.,56.0[inhibitor],.,.,/,/,/
CCN(CC(=O)Nc1cccc(C(C)=O)c1)S(=O)(=O)c1ccc(C)cc1,.,.,.,.,.,/,/,/
COc1cc(C(=O)Nc2nnc(C3CC3)s2)ccc1OCc1c(C)noc1C,.,.,.,.,.,/,/,/
CCOCCCNC(=O)c1ccc(OC2CCN(C(C)=O)CC2)c(OC)c1,.,.,.,.,.,/,/,/
O=C(O)COCC(=O)NCc1nc(-c2ccc(C(F)(F)F)cc2)no1,.,.,.,.,.,/,/,/
O=C1c2ccccc2C(=O)N1SC1CCCCC1,.,.,.,.,.,/,/,/
CCOc1cc(S(=O)(=O)N2CCN(Cc3ccccc3)CC2)ccc1Br,.,.,.,.,.,/,/,/
COc1ccc(/C=C2\SC(=O)N(CCC(=O)Nc3ccccc3)C2=O)cc1OC,.,.,.,.,.,/,/,/
O=C(NCCN1CCCCC1)c1cc(Cl)ccc1Cl,.,.,.,.,.,/,/,/
C1CCC(C23CC4CC(CC(C4)C2)C3)NC1 (stereo not given),.,.,123,.,.,.,.,.
CCCOc1ccc(NC(=O)CC2Nc3ccccc3NC2=O)cc1 (stereo not given),.,.,.,.,.,/,/,/
COc1cccc(C2=NO[C@@H]3C(=O)N(c4ccc5c(c4)OCCO5)C(=O)[C@H]23)c1OC,.,.,.,.,.,/,/,/
NC(N)=N/N=C/c1ccc(OS(=O)(=O)c2ccccc2)cc1,.,.,.,.,146,.,.,.
CCC(=O)OCCNc1cc(Sc2nc3ccccc3s2)c2nonc2c1[N+](=O)[O-],.,45.7,.,.,.,/,/,/
O=C(C1CCCO1)N1CCN(c2ccccn2)CC1 (stereo not given),.,.,73[inhibitor],.,.,.,.,.
O=c1c(C=NCc2cccnc2)c(C(F)(F)F)[nH]n1-c1nc2ccccc2s1,.,.,.,275,/,.,.,.
COc1ccccc1C(c1nnnn1CC1CCCO1)N1CCC(C(N)=O)CC1 (stereo not given),.,.,74.0[inhibitor],.,.,.,.,.
CCCOC(=O)c1ccc(NC(=O)c2ccccc2OC)cc1,.,.,.,.,.,/,/,/
COc1ccc(C)cc1-n1c(C)cc(C=O)c1C,.,.,.,.,.,/,/,/
CCN(CC)CCn1c(=N)n(CC(O)COc2cccc(C)c2)c2ccccc21 (stereo not given),.,.,.,.,.,/,/,/
Cc1ccc(C(=O)N/C(=C\c2ccc(Cl)cc2)C(=O)NCCN2CCOCC2)cc1,.,.,.,.,.,/,/,/
O=C(CCn1nc(-c2ccc(Cl)cc2)ccc1=O)NCCCN1CCCCCC1,.,.,.,50,193,.,.,.
Cc1ccc(S(=O)(=O)N=Nc2c(O)[nH]c3ccccc23)cc1,.,.,126.0,.,.,.,.,.
SMILES,UBC13 polyUb,Apaf-1 inh,MEKK3 PB1 HTS,MEKK2 mut-MEK5,MEKK2 WT-MEK5,MEKK2wt confirm,MEKK2mut-MEK5,MEKK3-MEK5 inh
Cc1ccc(N/C(=C\C(=O)c2ccccc2)C(=O)O)cc1,.,.,.,.,.,/,/,/
CCCNCc1cc(Br)ccc1OCC(=O)NCCc1ccccc1,.,.,.,.,.,/,/,/
COc1ccc2nc(C)cc(NCc3cccc(C(F)(F)F)c3)c2c1,.,.,.,.,154.0,/,/,/
COc1ccc(CC(=O)NN2C(=O)c3ccccc3C2=O)cc1,.,.,.,.,.,/,/,/
CCOc1ccccc1C(=O)Nc1ccccc1O,.,.,78[inhibitor],.,.,.,.,.
COc1cc(C(=O)OCC(=O)NCCN2C(=O)CSC2=O)ccc1OCc1c(C)noc1C,.,.,.,.,.,/,/,/
CCS(=O)(=O)n1nc(-c2ccccc2)nc1SC,.,.,.,.,.,/,/,/
CC1=C(C(=O)OC2CCCC2)C(c2coc3ccccc3c2=O)C2=C(CCCC2=O)N1 (stereo not given),.,.,133.0,.,.,.,.,.
C=Cn1cc[n+](CC(=O)c2ccc(Cl)c(Cl)c2)c1,.,.,.,.,.,/,/,/
COCCCNCC(O)COc1ccccc1F (stereo not given),.,.,.,.,10.0,/,/,/
O=C(NCc1nc(-c2ccc(C(F)(F)F)cc2)no1)Nc1ccc(F)cc1F,.,.,131,.,.,.,.,.
C=CCOc1ccccc1CNCCc1ccc(S(N)(=O)=O)cc1,.,.,.,.,.,/,/,/
CN(C)CCCN(C(=O)c1ccc(S(=O)(=O)N2CCc3ccccc32)cc1)c1nc2ccc(F)cc2s1,.,.,.,25.0,166.0,.,.,.
COc1ccccc1/C=C/CN1CCCC(CO)(Cc2cccc(Cl)c2)C1 (stereo not given),.,.,.,60.0,190.0,/,/,/
COC(=O)C1=NN(c2ccc(Cl)cc2)C2C(=O)N(c3ccccc3OC)C(=O)C12 (stereo not given),.,.,143.0,.,.,.,.,.
CCOc1ccc(S(=O)(=O)N(C)c2ccc(OCC(=O)N3c4ccc(C)cc4C4CN(C)CCC43)cc2)cc1 (stereo not given),.,.,.,.,140,.,.,.
COc1ccc(C2N(c3ccccc3)C(=S)N3CCCN23)cc1 (stereo not given),.,.,139.0,.,.,.,.,.
C[C@H](CO)N1C[C@H](C)[C@@H](CN(C)S(=O)(=O)c2ccccc2)Oc2c(NS(=O)(=O)c3ccccc3)cccc2C1=O,.,.,/,/,/,/,/,/
CCN(CC(=O)Nc1ccc(C(C)=O)cc1)CC(=O)Nc1cccc(OC)c1,.,.,.,.,.,/,/,/
COc1cc(/C=N/NC(=O)C2(O)c3ccccc3-c3ccccc32)ccc1O,.,.,148.0,.,.,.,.,.
N#CC1=C(N)OC2=C(CCc3ccccc32)C1c1ccccc1Cl (stereo not given),.,.,144.0,.,.,/,/,/
CCN(c1ccccc1)S(=O)(=O)c1ccc(Cl)c(NC(=O)CSc2n[nH]c(N)n2)c1,.,.,.,.,.,/,/,/
Cc1cccc(C)c1NC(=O)CN1C(=O)NC(C)(C2CC2)C1=O (stereo not given),.,.,/,/,/,/,/,/

# Screening results from PubChem.
